# Source: ChEMBL document CHEMBL5247578, “Effective synthesis of benzimidazoles-imidazo[1,2-a]pyrazine conjugates: A comparative study of mono-and bis-benzimidazoles for antitumor activity” (Eur J Med Chem, 2019)
# How the values were obtained:
# MDA-MB-435 = assay: Antiproliferative activity against human MDA-MB-435 cells assessed as cell growth inhibition at 10 uM incubated for 48 hrs by sulforhodamine B assay relative to control; format: functional
# Outline: (§1)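 NCI-60 single-dose screen at 10^-5 M. Cells grown in RPMI 1640 with 5% FBS and 2 mM L-glutamine, plated at 5,000–40,000 cells/well, and preincubated 24 h. Drug (DMSO stock) added and incubated 48 h at 37 °C, 5% CO2. Adherent cells fixed with cold TCA, stained with 0.4% SRB in 1% acetic acid, dye solubilized in 10 mM trizma base, A515 read. Percent growth taken against time-zero and untreated control.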
# HT-29 = assay: Antiproliferative activity against human HT-29 cells assessed as cell growth inhibition at 10 uM incubated for 48 hrs by sulforhodamine B assay relative to control; format: functional; outline: as §1
# MDA-MB-231 = assay: Antiproliferative activity against human MDA-MB-231 cells assessed as cell growth inhibition at 10 uM incubated for 48 hrs by sulforhodamine B assay relative to control; format: functional; outline: as §1
# CAKI-1 = assay: Antiproliferative activity against human CAKI-1 cells assessed as cell growth inhibition at 10 uM incubated for 48 hrs by sulforhodamine B assay relative to control; format: functional
# Outline: (§2)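 Single-dose NCI-60 prescreen at 10^-5 M. Cells in RPMI 1640 with 5% FBS and 2 mM L-glutamine, seeded 5,000–40,000 cells/well with 24 h preincubation, then drug exposure for 48 h at 37 °C under 5% CO2. Growth read by SRB staining of TCA-fixed cells at 515 nm against time-zero and untreated controls. Negative growth values denote cell kill.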
# SNB-75 = assay: Antiproliferative activity against human SNB-75 cells assessed as cell growth inhibition at 10 uM incubated for 48 hrs by sulforhodamine B assay relative to control; format: functional; outline: as §1
# SK-MEL-2 = assay: Antiproliferative activity against human SK-MEL-2 cells assessed as cell growth inhibition at 10 uM incubated for 48 hrs by sulforhodamine B assay relative to control; format: functional; outline: as §1
# OVCAR-8 = assay: Antiproliferative activity against human OVCAR-8 cells assessed as cell growth inhibition at 10 uM incubated for 48 hrs by sulforhodamine B assay relative to control; format: functional; outline: as §1
# SR = assay: Antiproliferative activity against human SR cells assessed as cell growth inhibition at 10 uM incubated for 48 hrs by sulforhodamine B assay relative to control; format: functional; outline: as §1
# SF-295 = assay: Antiproliferative activity against human SF-295 cells assessed as cell growth inhibition at 10 uM incubated for 48 hrs by sulforhodamine B assay relative to control; format: functional; outline: as §1
# HCT-116 = assay: Antiproliferative activity against human HCT-116 cells assessed as cell growth inhibition at 10 uM incubated for 48 hrs by sulforhodamine B assay relative to control; format: functional
# Outline: (§3)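 NCI-60 one-dose prescreen at 10^-5 M. Cells grown in RPMI 1640 with 5% FBS and 2 mM glutamine, preincubated 24 h, then exposed 48 h at 37 °C. Adherent lines TCA-fixed, SRB-stained, A515 read. Growth percent relative to time-zero and control; negative values mean cell kill.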
# DU-145 = assay: Antiproliferative activity against human DU-145 cells assessed as cell growth inhibition at 10 uM incubated for 48 hrs by sulforhodamine B assay relative to control; format: functional; outline: as §3
# Malme-3M = assay: Antiproliferative activity against human Malme-3M cells assessed as cell growth inhibition at 10 uM incubated for 48 hrs by sulforhodamine B assay relative to control; format: functional; outline: as §1
# SN12C = assay: Antiproliferative activity against human SN12C cells assessed as cell growth inhibition at 10 uM incubated for 48 hrs by sulforhodamine B assay relative to control; format: functional; outline: as §1
# [1] = n-Octanol/phosphate buffer partition coefficient, logP of the compound at pH 7.4 incubated for 85 mins by shake-flask method; format: physicochemical
# Outline: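 Octanol–water partition by shake-flask: n-octanol with 0.15 M phosphate buffer pH 7.4 at 10:1 volumes. Buffer-phase absorbance read before mixing, then shaken 50 min and centrifuged at 2500 rpm for 35 min. Buffer absorbance read again; P = (Ai−Af)/Af × Vw/Vo.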
# TK-10 = assay: Antiproliferative activity against human TK-10 cells assessed as cell growth inhibition at 10 uM incubated for 48 hrs by sulforhodamine B assay relative to control; format: functional; outline: as §1
# HCC 2998 = assay: Antiproliferative activity against human HCC 2998 cells assessed as cell growth inhibition at 10 uM incubated for 48 hrs by sulforhodamine B assay relative to control; format: functional; outline: as §3
# SK-MEL-28 = assay: Antiproliferative activity against human SK-MEL-28 cells assessed as cell growth inhibition at 10 uM incubated for 48 hrs by sulforhodamine B assay relative to control; format: functional; outline: as §1
# BT-549 = assay: Antiproliferative activity against human BT-549 cells assessed as cell growth inhibition at 10 uM incubated for 48 hrs by sulforhodamine B assay relative to control; format: functional; outline: as §2
# HOP-62 = assay: Antiproliferative activity against human HOP-62 cells assessed as cell growth inhibition at 10 uM incubated for 48 hrs by sulforhodamine B assay relative to control; format: functional; outline: as §3
# K562 = assay: Antiproliferative activity against human K562 cells assessed as cell growth inhibition at 10 uM incubated for 48 hrs by sulforhodamine B assay relative to control; format: functional; outline: as §1
# HL-60 = assay: Antiproliferative activity against human HL-60 cells assessed as cell growth inhibition at 10 uM incubated for 48 hrs by sulforhodamine B assay relative to control; format: functional; outline: as §3
# KM12 = assay: Antiproliferative activity against human KM12 cells assessed as cell growth inhibition at 10 uM incubated for 48 hrs by sulforhodamine B assay relative to control; format: functional; outline: as §1
# UO-31 = assay: Antiproliferative activity against human UO-31 cells assessed as cell growth inhibition at 10 uM incubated for 48 hrs by sulforhodamine B assay relative to control; format: functional; outline: as §1
# UACC-62 = assay: Antiproliferative activity against human UACC-62 cells assessed as cell growth inhibition at 10 uM incubated for 48 hrs by sulforhodamine B assay relative to control; format: functional; outline: as §1
# UACC-257 = assay: Antiproliferative activity against human UACC-257 cells assessed as cell growth inhibition at 10 uM incubated for 48 hrs by sulforhodamine B assay relative to control; format: functional; outline: as §1
# SK-OV-3 = assay: Antiproliferative activity against human SK-OV-3 cells assessed as cell growth inhibition at 10 uM incubated for 48 hrs by sulforhodamine B assay relative to control; format: functional; outline: as §1
# SNB-19 = assay: Antiproliferative activity against human SNB-19 cells assessed as cell growth inhibition at 10 uM incubated for 48 hrs by sulforhodamine B assay relative to control; format: functional; outline: as §1
# COLO 205 = assay: Antiproliferative activity against human COLO 205 cells assessed as cell growth inhibition at 10 uM incubated for 48 hrs by sulforhodamine B assay relative to control; format: functional; outline: as §2
# OVCAR-3 = assay: Antiproliferative activity against human OVCAR-3 cells assessed as cell growth inhibition at 10 uM incubated for 48 hrs by sulforhodamine B assay relative to control; format: functional; outline: as §1
smiles,measurement,setting,value
c1cn2cc(-c3ccc4ncn(C5CCCCC5)c4c3)nc(-c3ccc4ncn(C5CCCCC5)c4c3)c2n1,inhibition at 10 µM,MDA-MB-435,60.2%
same,inhibition at 10 µM,HT-29,71.9%
same,inhibition at 10 µM,MDA-MB-231,49.2%
same,inhibition at 10 µM,CAKI-1,54.6%
same,inhibition at 10 µM,SNB-75,25.4%
same,inhibition at 10 µM,SK-MEL-2,31.7%
same,inhibition at 10 µM,OVCAR-8,59.5%
same,inhibition at 10 µM,SR,71.8%
same,inhibition at 10 µM,SF-295,44%
same,inhibition at 10 µM,HCT-116,80.2%
same,inhibition at 10 µM,DU-145,46.3%
same,inhibition at 10 µM,Malme-3M,7.04%
same,inhibition at 10 µM,SN12C,42.7%
same,logD at 1.417 h,[1],1.19
same,inhibition at 10 µM,TK-10,14.4%
same,inhibition at 10 µM,HCC 2998,17.7%
same,inhibition at 10 µM,SK-MEL-28,24.4%
same,inhibition at 10 µM,BT-549,38.3%
same,inhibition at 10 µM,HOP-62,42.6%
same,inhibition at 10 µM,K562,69.8%
same,inhibition at 10 µM,HL-60,51%
same,inhibition at 10 µM,KM12,63.5%
same,inhibition at 10 µM,UO-31,68.8%
same,inhibition at 10 µM,UACC-62,51.9%
same,inhibition at 10 µM,UACC-257,35.5%
same,inhibition at 10 µM,SK-OV-3,14.8%
same,inhibition at 10 µM,SNB-19,41.2%
same,inhibition at 10 µM,COLO 205,22.4%
same,inhibition at 10 µM,OVCAR-3,40.4%
c1ccc(Cn2cnc3ccc(-c4nc(-c5ccc6c(c5)ncn6C5CCCCC5)cn5ccnc45)cc32)cc1,inhibition at 10 µM,MDA-MB-435,-6.16%
same,inhibition at 10 µM,HT-29,-48.7%
same,inhibition at 10 µM,MDA-MB-231,-70.1%
same,inhibition at 10 µM,CAKI-1,56.7%
same,inhibition at 10 µM,SNB-75,-67.4%
same,inhibition at 10 µM,SK-MEL-2,-36.7%
same,inhibition at 10 µM,OVCAR-8,97.5%
same,inhibition at 10 µM,SR,94.5%
same,inhibition at 10 µM,SF-295,-81.3%
same,inhibition at 10 µM,HCT-116,-75.8%
same,inhibition at 10 µM,DU-145,-28.2%
same,inhibition at 10 µM,Malme-3M,-15.4%
same,inhibition at 10 µM,SN12C,-35.4%
same,logD at 1.417 h,[1],1.61
same,inhibition at 10 µM,TK-10,94.8%
same,inhibition at 10 µM,HCC 2998,-88%
same,inhibition at 10 µM,SK-MEL-28,99.6%
same,inhibition at 10 µM,BT-549,-44.7%
same,inhibition at 10 µM,HOP-62,-9.39%
same,inhibition at 10 µM,HL-60,-20.8%
same,inhibition at 10 µM,KM12,-39.4%
same,inhibition at 10 µM,UO-31,-51.4%
same,inhibition at 10 µM,UACC-62,-31.2%
same,inhibition at 10 µM,UACC-257,-32.7%
same,inhibition at 10 µM,SK-OV-3,-22.2%
same,inhibition at 10 µM,SNB-19,80.4%
same,inhibition at 10 µM,COLO 205,-29.9%
same,inhibition at 10 µM,OVCAR-3,-35.7%
COc1ccc(-c2cn3ccnc3c(-c3ccc4ncn(C5CCCCC5)c4c3)n2)cc1,inhibition at 10 µM,MDA-MB-435,-18.6%
same,inhibition at 10 µM,HT-29,92.5%
same,inhibition at 10 µM,MDA-MB-231,71.1%
same,inhibition at 10 µM,SNB-75,-26.3%
same,inhibition at 10 µM,SK-MEL-2,94.3%
same,inhibition at 10 µM,OVCAR-8,71.2%
same,inhibition at 10 µM,SR,91.7%
same,inhibition at 10 µM,SF-295,92.5%
same,inhibition at 10 µM,HCT-116,91.3%
same,inhibition at 10 µM,DU-145,81.8%
same,inhibition at 10 µM,SN12C,63.6%
same,logD at 1.417 h,[1],1.41
same,inhibition at 10 µM,TK-10,18.5%
same,inhibition at 10 µM,HCC 2998,62.6%
same,inhibition at 10 µM,SK-MEL-28,47.7%
same,inhibition at 10 µM,BT-549,68.9%
same,inhibition at 10 µM,K562,92%
same,inhibition at 10 µM,HL-60,98.6%
same,inhibition at 10 µM,KM12,83.2%
same,inhibition at 10 µM,UO-31,61.5%
same,inhibition at 10 µM,UACC-62,65.2%
same,inhibition at 10 µM,UACC-257,26.3%
same,inhibition at 10 µM,SK-OV-3,74.3%
same,inhibition at 10 µM,SNB-19,68.4%
same,inhibition at 10 µM,COLO 205,-8.01%
same,inhibition at 10 µM,OVCAR-3,-26.5%
c1cn2cc(-c3ccc4c(c3)ncn4C3CCCCC3)nc(-c3ccc4ncn(C5CCCCC5)c4c3)c2n1,inhibition at 10 µM,MDA-MB-435,7.38%
same,inhibition at 10 µM,HT-29,58.2%
same,inhibition at 10 µM,MDA-MB-231,28.9%
same,inhibition at 10 µM,CAKI-1,15.9%
same,inhibition at 10 µM,SNB-75,24.8%
same,inhibition at 10 µM,SK-MEL-2,13.7%
same,inhibition at 10 µM,OVCAR-8,42.6%
same,inhibition at 10 µM,SR,50%
same,inhibition at 10 µM,SF-295,50.6%
same,inhibition at 10 µM,HCT-116,29.1%
same,inhibition at 10 µM,DU-145,8.72%
same,inhibition at 10 µM,Malme-3M,5.14%
same,inhibition at 10 µM,SN12C,20.5%
same,logD at 1.417 h,[1],1.9
same,inhibition at 10 µM,HCC 2998,15.5%
same,inhibition at 10 µM,BT-549,27.7%
same,inhibition at 10 µM,HOP-62,16.8%
same,inhibition at 10 µM,K562,38.5%
same,inhibition at 10 µM,HL-60,30%
same,inhibition at 10 µM,KM12,30.6%
same,inhibition at 10 µM,UO-31,25.6%
same,inhibition at 10 µM,UACC-62,29.3%
same,inhibition at 10 µM,UACC-257,14.9%
same,inhibition at 10 µM,SNB-19,10.6%
same,inhibition at 10 µM,COLO 205,6.71%
same,inhibition at 10 µM,OVCAR-3,3.05%
